In the library only some 2.4% were active in any assay of this set; here they are far more common.
NTR1 agonist – NTR1 (human) agonism; activation, % at 20 µM; 330,000 tested, 0.17% active; NTR1-U2OS beta-arrestin-GFP spot imaging, agonist mode; P30989;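 active means activation at or above 40% of the spot to cytoplasm intensity ratio, with at least 20 cells analyzed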;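 further: 0% = DMSO without peptide and 100% = 100 nM NTR1 peptide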
Target sequence (P30989 whole entry, looked up): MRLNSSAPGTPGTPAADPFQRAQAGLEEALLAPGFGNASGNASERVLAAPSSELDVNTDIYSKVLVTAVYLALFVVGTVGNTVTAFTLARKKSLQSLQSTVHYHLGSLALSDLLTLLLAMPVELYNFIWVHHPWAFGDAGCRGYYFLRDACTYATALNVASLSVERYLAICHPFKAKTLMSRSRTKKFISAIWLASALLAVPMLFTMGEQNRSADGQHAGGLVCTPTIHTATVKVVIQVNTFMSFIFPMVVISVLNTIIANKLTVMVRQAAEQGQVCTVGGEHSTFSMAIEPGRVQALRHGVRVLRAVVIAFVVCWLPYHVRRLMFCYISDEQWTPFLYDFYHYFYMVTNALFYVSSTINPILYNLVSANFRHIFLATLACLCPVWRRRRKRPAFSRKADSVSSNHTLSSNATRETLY
MC4R antagonist – antagonists of human melanocortin 4 receptor (MC4R); inhibition, % at 6.5 µM; 360,000 tested, 0.48% active; AID 540295; MC4R-expressing cells, MTII-stimulated cAMP, LANCE TR-FRET; P32245;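 active means inhibition above its plate's cutoff, the mean of tested wells on that plate plus 3 SD, cut at about 29% in these data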;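 further: 0% = Melanotan II alone and 100% = Melanotan II plus saturating MCL0020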
Target sequence (P32245 whole entry, looked up): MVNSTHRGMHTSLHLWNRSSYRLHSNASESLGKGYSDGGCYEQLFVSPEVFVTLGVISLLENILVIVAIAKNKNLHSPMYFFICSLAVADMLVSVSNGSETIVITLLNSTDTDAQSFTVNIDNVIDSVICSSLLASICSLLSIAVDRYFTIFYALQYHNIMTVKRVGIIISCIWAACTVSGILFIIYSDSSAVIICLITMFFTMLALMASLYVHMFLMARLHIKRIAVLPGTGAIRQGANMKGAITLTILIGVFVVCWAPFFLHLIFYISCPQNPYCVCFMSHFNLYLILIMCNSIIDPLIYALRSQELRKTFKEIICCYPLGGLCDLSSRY
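System: U2OS cells stably expressing human melanocortin 4 receptor (MC4R). Reagent: Melanotan II challenge after compound preincubation. Doses: 6.5 µM. Times: 30-min compound, 1-h challenge, 1-h detection, room temperature. Measured by: TR-FRET with Eu-cAMP and labeled anti-cAMP, 671 nm. Replicates: singlicate.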
MC4R barr agon – agonists of human melanocortin 4 receptor (MC4R) beta-arrestin; 360,000 tested, 0.98% active; U2OS MC4R beta-arrestin complementation, luminescence; percent of melanotan II response, DMSO zero; AID 540308; activation, % at 8.9 µM; P32245;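 active means activation above a per-plate cutoff, the mean activation of sample wells on that plate plus 3 SD, cut at about 8% in these data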
aDG glyco act – alpha-DG glycosylation activation; Pro5-aDG cells, alpha-DG glycosylation AlphaScreen (IIH6); 0% Pro5, 100% B10-LARGE cell signal; activation, % at 10 µM; 360,000 tested, 0.22% active; AID 624168;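 active means activation of at least 8% versus controls, or a plate z-score of at least 8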;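 further: Pro5 are CHO cells carrying HIG-tagged alpha-DG that lacks glycosylation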
Tb MetRS inh – blocks T. brucei methionyl-tRNA synthetase activity; purified T. brucei MetRS, ATP depletion, Kinase-Glo luminescence; inhibition, % at 11.9 µM; 360,000 tested, 0.4% active;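 active means inhibition above a per-plate cutoff of the control wells' mean inhibition plus 3 SD, cut at about 5.5% in these data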;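 further: 0% = DMSO wells median and 100% = median of wells with control inhibitor compound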
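Material: parasite MetRS enzyme / Replication: singlicate, one well per compound / Signal: luminescence of leftover ATP / Schedule: 2 h aminoacylation at 25 °C after 15 min preincubation / Medium: HEPES-MgCl2-KCl buffer plus DTT, spermine, BSA, pyrophosphatase / Doses: 11.9 µM single point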
H9c2 TAG inh – reduces triacylglycerol accumulation in H9c2 cells; Nile Red lipid (TAG) fluorescence; cells loaded with 200 µM oleic acid; inhibition, % at 12.5 µM; 230,000 tested, 0.66% active; AID 651582;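 active means pattern-corrected inhibition of lipid staining of at least 50% with the nuclear-stain viability signal not falling by more than 50%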;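 further: 0% = DMSO wells and 100% = triacsin C control wells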
MC4R barr conf – human MC4R beta-arrestin agonism confirmation | AID 602192 | U2OS MC4R beta-arrestin recruitment, luminescence; scaled DMSO 0%, Melanotan II 100% | shares compounds with MC4R barr agon | activation, % at 8.9 µM | 2,400 tested, 31% active;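 active means mean activation across replicates above the hit cutoff set in the earlier primary screen, cut at about 8% in these data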
MOR-DOR barr ag – OPRM1-OPRD1 heterodimer agonism counter-screen; shares compounds with MC4R barr agon; U2OS PathHunter beta-arrestin, beta-gal luminescence; percent of deltorphin B response, DMSO zero; activation, % at 9.2 µM; 2,400 tested, 5.8% active; AID 602194;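 active means mean activation across replicates exceeds the hit threshold derived in the earlier primary screen, cut at about 18% in these data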;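 further: 100% = deltorphin B at 0.9 µM final and 0% = DMSO alone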
The depositor's hits bear a star.

Screening C[C@@H]1CC[C@]2(C(=O)O[C@@H]3O[C@H](CO)[C@@H](O)[C@H](O)[C@H]3O)CC[C@]3(C)C(=CCC4[C@@]5(C)CC[C@H](O[C@@H]6OC[C@H](O)[C@H](O[C@@H]7O[C@H](CO)[C@@H](O)[C@H](O)[C@H]7O)[C@H]6O)C(C)(C)C5CC[C@]43C)C2[C@]1(C)O (some centres undefined) returned NTR1 agonist 0.9, MC4R antagonist -1.1, MC4R barr agon -1.2, aDG glyco act 0.0, Tb MetRS inh -0.4 and H9c2 TAG inh -2.6.
COc1cc(NC(=O)c2ccco2)c(C(=O)OCC(=O)Nc2ncc(Cl)cc2Cl)cc1OC was read as NTR1 agonist -0.5, MC4R antagonist 0.9, MC4R barr agon 17.8*, aDG glyco act 0.3, Tb MetRS inh -0.3, MC4R barr conf 0.3 and MOR-DOR barr ag 2.5.
For CC(C)c1ccc(NS(=O)(=O)c2ccc(-n3cccn3)cc2)cc1 the results were NTR1 agonist 10.4, MC4R antagonist 2.7, MC4R barr agon 13.3*, aDG glyco act 0.1, Tb MetRS inh 1.0, MC4R barr conf 16.9* and MOR-DOR barr ag 10.7.
`Cc1ccc(Sc2ccc(NC(=O)CCl)cc2)cc1C` gave NTR1 agonist 6.1, MC4R antagonist 13.9, MC4R barr agon 19.2*, aDG glyco act 0.5, Tb MetRS inh 2.0, H9c2 TAG inh 63.0*, MC4R barr conf 17.3* and MOR-DOR barr ag 6.1.
For CCCS(=O)(=O)NC(=O)C1(C)CCN(C(=O)c2ccc(OC)cc2)C1 (centres undefined) the results were MC4R antagonist -8.0, MC4R barr agon -0.1, aDG glyco act 1.3, Tb MetRS inh -0.2 and H9c2 TAG inh 5.3.
Cc1cccc2c1nc(-c1ccccc1)n1nnnc21 was read as NTR1 agonist 3.7, MC4R antagonist -3.6, MC4R barr agon 13.3*, aDG glyco act 0.2, Tb MetRS inh -0.7, MC4R barr conf 2.2 and MOR-DOR barr ag 4.2.
Cc1cccc(S(=O)(=O)Nc2ccc(-c3nc4ccc(C)cc4s3)cc2)c1 was read as NTR1 agonist 4.7, MC4R antagonist -0.2, MC4R barr agon 16.0*, aDG glyco act 0.1, Tb MetRS inh -1.3, H9c2 TAG inh -13.9, MC4R barr conf -0.4 and MOR-DOR barr ag 2.5.
`COC(=O)c1ccc2c(=O)n(Cc3ccco3)c(SCC(=O)Nc3cc(C)on3)nc2c1` gave NTR1 agonist 1.6, MC4R antagonist 13.4, MC4R barr agon 0.4, aDG glyco act -0.1, Tb MetRS inh -0.2 and H9c2 TAG inh -16.8.
Screening CC(NCc1cccc(OCc2ccccc2)c1)C(O)c1ccccc1 (centres undefined) returned NTR1 agonist 3.0, MC4R antagonist -2.8, MC4R barr agon 5.0, aDG glyco act 0.7, Tb MetRS inh -0.1 and H9c2 TAG inh 2.5.
For CN1C(=S)N(c2ccccc2)C(=O)/C1=C/c1cccs1 the results were NTR1 agonist 11.9, MC4R antagonist -4.2, MC4R barr agon 16.5*, aDG glyco act -0.2, Tb MetRS inh 0.3, MC4R barr conf 7.7 and MOR-DOR barr ag 1.6.
OCc1ccccc1-c1nc(NCc2ccccc2)nc2ccsc12 was read as MC4R antagonist 10.4, MC4R barr agon 1.0, aDG glyco act 0.8, Tb MetRS inh -0.5 and H9c2 TAG inh 9.4.
`O=C(Nc1ccc(Cl)cc1)N[C@@H]1CC[C@H](CCNS(=O)(=O)c2ccccc2F)O[C@@H]1CO` gave aDG glyco act -0.2 and Tb MetRS inh -0.5.
Screening CC1OC(CCc2cccc(Cl)c2)Cc2[nH]c(=S)[nH]c(=O)c21 (centres undefined) returned aDG glyco act 0.0 and Tb MetRS inh -1.4.
`O=C(Nc1ccc(OC(F)(F)C(F)F)c(NC(=O)c2cccc(F)c2)c1)c1cccc(F)c1` gave NTR1 agonist 0.8, MC4R antagonist 13.8, MC4R barr agon 20.9*, aDG glyco act -0.4, Tb MetRS inh 0.5, H9c2 TAG inh 9.4, MC4R barr conf 6.6 and MOR-DOR barr ag 4.3.
Screening Cc1cccc(C)c1OC(=O)CSc1nnc(-c2ccccc2O)o1 returned NTR1 agonist 8.8, MC4R antagonist 3.2, MC4R barr agon 54.4*, aDG glyco act 0.6, Tb MetRS inh -2.2, MC4R barr conf 8.2* and MOR-DOR barr ag 4.4.
Cc1nc2c3ccccc3nc(SCC(=O)c3ccc(Cl)cc3)n2n1 was read as NTR1 agonist 17.2, MC4R antagonist -1.2, MC4R barr agon 10.7*, aDG glyco act 0.1, Tb MetRS inh -0.7, MC4R barr conf 14.0* and MOR-DOR barr ag 4.5.
`CCOC(=O)c1[nH]c2c(c1C)C(=O)CC(c1ccco1)C2` (centres undefined) gave NTR1 agonist -2.4, MC4R antagonist -26.2, MC4R barr agon 0.7, aDG glyco act -0.1, Tb MetRS inh -0.3 and H9c2 TAG inh 37.7.
Screening CCOc1ccc(-c2cc(C(=O)Nc3cccc(C(F)(F)F)c3)[nH]n2)c(C)c1 returned MC4R antagonist 4.1, MC4R barr agon 10.9*, aDG glyco act 0.4, Tb MetRS inh 0.1, H9c2 TAG inh 3.7, MC4R barr conf 5.8 and MOR-DOR barr ag 5.5.
COc1ccc(NC(=O)c2sc3cc(C(F)(F)F)cnc3c2-c2cccs2)cc1 was read as NTR1 agonist 1.6, MC4R antagonist 3.4, MC4R barr agon 9.8*, aDG glyco act -0.1, Tb MetRS inh 0.2, MC4R barr conf -0.9 and MOR-DOR barr ag 3.0.
Cc1cc(C)nc(N2CCC(C(=O)Nc3cccc(C(F)(F)F)c3)CC2)n1 was read as NTR1 agonist 2.0, MC4R antagonist 0.8, MC4R barr agon 14.5*, aDG glyco act 0.0, Tb MetRS inh -1.7, MC4R barr conf -0.4 and MOR-DOR barr ag 6.3.
Screening O=C1c2cccnc2C(=O)N1Cc1ccc(S(=O)(=O)N2CCN(c3ccc(Cl)cc3)CC2)cc1 returned NTR1 agonist 2.8, MC4R antagonist 4.5, MC4R barr agon 11.0*, aDG glyco act 0.0, Tb MetRS inh -0.1, MC4R barr conf 2.7 and MOR-DOR barr ag 2.5.
`CC(=NNC(=S)N1CCCC1)c1ccccn1` gave MC4R antagonist 12.6, MC4R barr agon -1.8, aDG glyco act -0.6, Tb MetRS inh 0.3 and H9c2 TAG inh 22.6.
`Cc1cc2oc(C(=O)Nc3nonc3C)c(C)c2cc1C` gave NTR1 agonist 0.7, MC4R antagonist 17.5, MC4R barr agon 13.9*, aDG glyco act 0.0, Tb MetRS inh -0.3, MC4R barr conf -1.5 and MOR-DOR barr ag 5.0.
CCn1c(SCC(=O)Nc2ccc(C(C)=O)cc2)nc2nc3c(cc2c1=O)CCCC3 was read as NTR1 agonist 6.4, MC4R antagonist 10.9, MC4R barr agon 19.3*, aDG glyco act -0.2, Tb MetRS inh -0.2, MC4R barr conf 17.6* and MOR-DOR barr ag 1.8.

Screens (PubChem BioAssay)
